The values below come from ChEMBL document CHEMBL1121626, “Quantitative structure-activity relationships for N-[N',N'-disubstituted-amino)acetyl]arylamines for local anesthetic activity and acute toxicity” (J Med Chem, 1980).

Structures are written as SMILES. Activity calls are given as the source filed them. The calls are words filed in the database; no cut-off is given here.

Usually logP stands for the decadic logarithm of the partition coefficient of the neutral form, usually between octanol and water. By LD50 is commonly meant the dose expected to kill half of the subjects tested. By pKa is commonly meant the pH at which an ionisable group is half protonated. The logD is lipophilicity at a set pH, counting ionised and neutral species.

Series [1] concerns Oryctolagus cuniculus. Kind of series: Anaesthetic activity measured as anaesthetic dose (AD) required to nullify the rabbit corneal reflex after 5 min. It is filed as functional, Cornea. In short, it runs like this: (§1)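 Aqueous drug solution, 0.25 mL, applied to rabbit cornea for 1 min, then wiped off. 100 regular mechanical stimulations were given. The minimal active dose is the concentration that abolished the corneal reflex at 5 min. Testing was repeated until 10 concordant results were obtained, with experimental error no more than 10%.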

Series [2] in a line: Partition coefficient (logP). In kind it is physicochemical. The following applies: octanol/water. In short, it runs like this:
(§2)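 Partition coefficients were measured by Brändström's titrimetric method at 25 °C in 1-octanol/water or cyclohexane/water. Amine hydrochloride in aqueous solution pre-saturated with the solvent was one-fifth neutralized with NaOH, then solvent was added. The pH was held at its original value by automatic alkali addition until equilibrium. Each value is the mean of eight determinations, reported with 95% confidence intervals.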

A short description of series [3]: Intravenous lethal dose of the compound. It is filed as ADME, organism-based. As to conditions: mouse, in vivo. Put shortly:
(§3)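 Mice, groups of 10 randomized animals; aqueous drug solution given intravenously at 0.2 mL/20 g body weight. Percentage dead scored 5 days after start of experiment; LD50 derived by the usual statistical method, reported with 95% confidence interval.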

The species named for series [4] is Mus musculus. Kind of series: Antiarrhythmic activity (arrhythmy induced by HCCl3 in mice) measured as its effect on ventricular fibrillation; No effect. In kind it is functional, organism-based. As to conditions: Heart.
Series [5] can be described thus: Partition coefficient (logP) (cyclohexane). In kind it is physicochemical. The following applies: cyclohexane/water. Put shortly: as §2
For series [6], the system named is Mus musculus. The series is described as follows: Compound was evaluated for lethal dose (pLD50 = log1/LD50 in mol/kg.). In kind it is toxicity, organism-based. The following applies: in vivo. Put shortly: as §3
In series [7] the test system is Oryctolagus cuniculus. Kind of series: Compound was evaluated for anesthetic dose (pAD = log 1/AD; AD = anesthetic dose).
Series [8] in a line: Dissociation constant was observed. It is filed as physicochemical. Put shortly: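 Values for water-insoluble compounds were obtained by extrapolation. Two values were derived indirectly from P = P'(1 + 10^(pKa − pH)), using P' measured at pH 12 and 7.34, or at pH 7.2 and 6.0.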
The nature of series [9]: Compound was evaluated for the apparent partition coefficient at pH 7.4. In kind it is physicochemical. As to conditions: octanol/water. Put shortly:
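Apparent partition coefficient at pH 7.4 was calculated from the octanol/water log P and pKa using P = P'(1 + 10^(pKa − pH)).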

The test system of series [10] is Mus musculus. The series is described as follows: Delay of respiratory arrest was observed at 10 mg/kg ip in mice in antiarrhythmic assay. The following applies: route intraperitoneal. It is filed as functional, Heart.
Series [11] has as its system Oryctolagus cuniculus. Kind of series: Anaesthetic activity measured as anaesthetic dose (AD) required to nullify the rabbit corneal reflex after 5 min;d = Irritant. The following applies: Cornea. In kind it is functional, organism-based. Put shortly: as §1
In series [12] the test system is Mus musculus. Kind of series: Delay of respiratory arrest was observed at 5 mg/kg ip in mice in antiarrhythmic assay. In kind it is functional, Heart. The following applies: route intraperitoneal.

In the series on Oryctolagus cuniculus [1], `CCN(CC)CC(=O)NC1CC(c2ccccc2)c2ccccc21.Cl` (stereo not given) showed an AD of 55.8 mM. For the same compound, the values for the logP in series [2] and in [5] were 4.41 and 4.153, respectively. Also, the LD50 in series [3] worked out at 164 µmol/kg. For the same compound, the outcome in the series filed under Mus musculus [4] was inactive. Besides, the pLD50 in the series with Mus musculus [6] amounted to 3.78. The pAD in the series with Oryctolagus cuniculus [7] is 1.55.
In the series with Oryctolagus cuniculus [1], `O=C(CN1CCCC1)NCc1ccccc1` showed an AD of 196 mM. The logP in [2] stood at 1.69; in series [5] it was 0.156. Further, the LD50 in series [3] amounted to 361 µmol/kg. In the series listed under Mus musculus [4], the outcome was inactive. The compound also registered a pLD50 with Mus musculus [6] of 3.44. The compound further gave a pAD with Oryctolagus cuniculus [7] of 0.71. In series [8], this compound registered a pKa of 8.27. The logD in series [9] was 0.769.
On to `CCN(CC)CC(=O)NC(c1ccccc1)c1ccccc1.Cl`, for which the Increase in the series with Mus musculus [10] amounted to 27.8%. In the series with Oryctolagus cuniculus [1], this compound returned an AD of 15 mM. In addition, the results for the logP in [2] and in series [5] were 3.74 and 3.2, respectively. This compound also registered an LD50 in series [3] of 212 µmol/kg. Moreover, the outcome in the series listed under Mus musculus [4] was inactive. In the series with Mus musculus [6], this compound showed a pLD50 of 3.67. The compound further registered a pAD in the series on Oryctolagus cuniculus [7] of 1.82.
Take `CCCN(CCC)CC(=O)NC1CCc2ccccc21.Cl` (stereo not given): the AD with Oryctolagus cuniculus [1] was 12.8 mM. Further, the logP in series [2] was found to be 3.79; in series [5] it was 3.277. The 50% lethal dose (LD50) in [3] came to 145 µmol/kg. Moreover, in the series listed under Mus musculus [4], the result was inactive. The compound further yielded a pLD50 with Mus musculus [6] of 3.84. In the series with Oryctolagus cuniculus [7], this compound showed a pAD of 1.89.
For the compound `CN(C)CC(=O)NCc1ccccc1.Cl`, the logP is 1.11 in series [2] and -0.453 in series [5]. For the same compound, the LD50 in [3] amounted to 735 µmol/kg. Also, the result in the series listed under Mus musculus [4] was inactive. Also, in the series with Oryctolagus cuniculus [11], the AD result is “Irritant”. The compound also had a pLD50 in the series with Mus musculus [6] of 3.13. In series [8], this compound yielded a pKa of 7.62. Moreover, the logD in [9] stood at 0.681.
Consider `CCCCCN(CCCCC)CC(=O)NCc1ccccc1.Cl`, for which, in the series with Oryctolagus cuniculus [1], the AD was determined as 29.3 mM. Also, the logP in series [2] is 5.19; in series [5] it was 5.259. Moreover, the result in the series listed under Mus musculus [4] was inactive. The compound further showed a pAD with Oryctolagus cuniculus [7] of 1.53.
As to `CCN(CC)CC(=O)NCc1ccccc1-c1ccccc1.Cl`, the AD in the series on Oryctolagus cuniculus [1] came out at 34.5 mM. Further, the Increase in the series on Mus musculus [12] amounted to 20.5%. Moreover, the logP in series [2] was determined as 3.74; in series [5], 3.2. Also, in series [3], the LD50 came to 128 µmol/kg. The outcome in the series filed under Mus musculus [4] was inactive. This compound came in with a pLD50 with Mus musculus [6] of 3.89. This compound returned a pAD with Oryctolagus cuniculus [7] of 1.82.
`CCN(CC)CC(=O)NCc1ccccc1.Cl` gave an Increase in the series on Mus musculus [10] of 25%. The compound also displayed an AD in the series on Oryctolagus cuniculus [1] of 117 mM. The values for the logP in series [2] and in series [5] were 2.14 and 1.02, respectively. Also, the LD50 in series [3] came out at 376 µmol/kg. Further, the result in the series filed under Mus musculus [4] was inactive. In the series with Mus musculus [6], the pLD50 came out at 3.42. The same compound displayed a pAD with Oryctolagus cuniculus [7] of 0.93. Further, the pKa in [8] was 8.07. The log distribution coefficient (logD) in series [9] came to 1.39.
On to `CCN(CC)CCOC(=O)c1ccc(N)cc1.Cl` [PROCAINE HYDROCHLORIDE], for which the AD in the series with Oryctolagus cuniculus [1] was 36.7 mM. The compound further came in with an LD50 in series [3] of 169 µmol/kg. In the series filed under Mus musculus [4], the result was inactive.
Consider `CCCCN(CCCC)CC(=O)NCc1ccccc1.Cl`, for which the AD in the series with Oryctolagus cuniculus [1] turned out to be 16 mM. Also, the Increase with Mus musculus [12] was 33.2%. In addition, the logP in [2] was determined as 4.16; in series [5] it was 3.791. This compound came in with an LD50 in [3] of 116 µmol/kg. Besides, the outcome in the series filed under Mus musculus [4] was inactive. This compound came in with a pLD50 in the series with Mus musculus [6] of 3.93. This compound also displayed a pAD in the series on Oryctolagus cuniculus [7] of 1.8.
In the series with Oryctolagus cuniculus [1], `CCCN(CCC)CC(=O)NC1c2ccccc2-c2ccccc21.Cl` showed an AD of 20.9 mM. Also, the logP worked out at 4.61 in [2] and 4.44 in series [5]. The result in the series listed under Mus musculus [4] was inactive. The same compound showed a pAD in the series on Oryctolagus cuniculus [7] of 1.68. The compound further displayed a pKa in series [8] of 7.28. Also, in series [9], the logD stood at 4.37.
In turn, `Cl.O=C(CN1CCOCC1)NCc1ccccc1` returned an AD in the series on Oryctolagus cuniculus [1] of 185 mM. Further, the logP in series [2] was 0.672; in series [5], -1.132. For the same compound, the LD50 in [3] stood at 1720 µmol/kg. Besides, the result in the series filed under Mus musculus [4] was inactive. The compound also displayed a pLD50 in the series with Mus musculus [6] of 2.77. Besides, in the series with Oryctolagus cuniculus [7], the pAD came out at 0.73. Moreover, the pKa in series [8] stood at 4.98. Moreover, the logD in series [9] was 0.67.
As for `CCN(CC)CC(=O)NC1c2ccccc2CCc2ccccc21.Cl`, the AD in the series with Oryctolagus cuniculus [1] is 20.9 mM. Besides, the logP in series [2] was 4.41; in series [5], 4.153. In series [3], this compound showed a 50% lethal dose (LD50) of 139 µmol/kg. Also, the result in the series listed under Mus musculus [4] was inactive. The compound further returned a pLD50 in the series on Mus musculus [6] of 3.86. This compound registered a pAD with Oryctolagus cuniculus [7] of 1.25.
The compound `Cl.O=C(CN1CCCCC1)NCc1ccccc1` had an AD with Oryctolagus cuniculus [1] of 186 mM. Moreover, the values for the logP in series [2] and in [5] were 2.27 and 1.198, respectively. Further, the LD50 in series [3] worked out at 245 µmol/kg. Moreover, the outcome in the series listed under Mus musculus [4] was inactive. Besides, the pLD50 in the series with Mus musculus [6] was 3.61. In the series on Oryctolagus cuniculus [7], this compound came in with a pAD of 0.73. Moreover, the pKa in [8] was found to be 7.71. The logD in [9] is 1.78.
Compound `CCN(CC)CC(=O)NC1c2ccccc2-c2ccccc21.Cl` had an AD in the series on Oryctolagus cuniculus [1] of 15.1 mM. The lipophilicity (logP) in series [2] was 3.64; in series [5] it was 3.067. In addition, in series [3], the 50% lethal dose (LD50) turned out to be 146 µmol/kg. Further, the outcome in the series listed under Mus musculus [4] was inactive. This compound came in with a pLD50 in the series on Mus musculus [6] of 3.83. The pAD with Oryctolagus cuniculus [7] was 1.82. The compound further had a pKa in [8] of 7.98. Moreover, the logD in [9] amounted to 2.96.
`CCN(CC)CC(=O)NC1CCc2ccccc21.Cl` (stereo not given) showed an AD in the series with Oryctolagus cuniculus [1] of 27.9 mM. The logP in [2] was 2.74; in series [5], 1.645. This compound displayed an LD50 in [3] of 238 µmol/kg. Moreover, in the series filed under Mus musculus [4], the result was inactive. The same compound returned a pLD50 in the series on Mus musculus [6] of 3.62. In the series on Oryctolagus cuniculus [7], this compound had a pAD of 1.45. Moreover, in series [8], the pKa came out at 8.19. The logD in series [9] came out at 1.88.
The compound `CCCN(CCC)CC(=O)NCc1ccccc1.Cl` returned an AD with Oryctolagus cuniculus [1] of 17.5 mM. The logP in [2] came to 3.11; in series [5], 2.386. In [3], the LD50 turned out to be 254 µmol/kg. In addition, the outcome in the series filed under Mus musculus [4] was inactive. For the same compound, the pLD50 with Mus musculus [6] is 3.59. Also, in the series on Oryctolagus cuniculus [7], the pAD came out at 1.75.
